Experimental data: PubChem BioAssay AID602146 (NMMLSC, 2011)

System: SCC-12F cells, EGF-induced EGFR degradation, Western blot
Test: EGFR lysosomal turnover delay in cells – SCC-12F cells, Western blot, mechanism study for Ras-related GTPase inhibitor project (AID 602146)
Details: at 100 µM, stronger effect = higher value; for EGFR remaining fraction at 60 min: measured here: 60 min time point
Method in brief: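 Compound dosing: 10–100 µM compound; Schedule: 2 h compound pretreatment, then EGF exposure up to 2 h; Technique: EGFR Western blot; Read-out: EGFR fraction versus time zero, compared with DMSO; Benchmarks: DMSO vehicle reference.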

Structure (SMILES) | EGFR remaining fraction at 120 min | EGFR remaining fraction at 60 min
CC1(C)Cc2c(sc(NC(=S)NC(=O)c3ccc(Br)cc3)c2C(=O)O)CO1 | 0.643 | 0.696
CC1(C)Cc2c(sc(NC(=S)NC(=O)c3ccc(F)cc3)c2C(=O)O)CO1 | 0.241 | 0.561
COc1cccc(C(=O)NC(=S)Nc2sc3c(c2C(=O)O)CC(C)(C)OC3)c1 | 1.24 | 0.651
